Data as given in paper PMC3961502 (The Journal of investigative dermatology, 2013).

What was measured:
Type in all cases: cell-based, human
[1] = system: PDGFR-β; experiment: PDGFR signaling by Western blot; details: AHDF preincubated 1 h with 80 µM dynasore, 1 nM PDGF-BB in HBSS (Figure S9)
How it was run: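 AHDF primary dermal fibroblasts (passage 8–12, grown in DMEM/10% FBS) were stimulated with 1 nM PDGF-BB ± 10 µM peptide in HBSS. Cells were lysed in Tris pH 7.5 buffer with phosphatase and protease inhibitors, sonicated and boiled. Equal protein was run on 10% SDS-PAGE and blotted to nitrocellulose, blocked in 2% BSA/TBST, and probed overnight at 4°C. Detection used HRP-secondary chemiluminescence, with signal intensity quantified.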

[2] = system: MCF-7 cells expressing GFP-PDGFR-β; experiment: PDGFR-GFP / TR-dextran co-localization; details: MCF-7 pre-incubated with 80 µM dynasore 1 h, then 1 nM PDGF-BB
How it was run: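 MCF-7 cells expressing GFP-PDGFR-β were pre-incubated 1 h with 80 µM dynasore in serum-free DMEM. They then received TR-dextran plus 1 nM PDGF-BB ± 10 µM peptide in HBSS for 15 min and were imaged by confocal microscopy. Both channel thresholds were set at 70, and >100 cells were scored per condition. Co-localization index = yellow pixels / (yellow + green pixels).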

[3] = system: AHDF; experiment: cell morphology by phase contrast microscopy under nutrient deprivation; details: AHDF in HBSS 3 days; 1 nM PDGF, 10 µM P12
[4] = system: AHDF; experiment: TUNEL apoptosis assay under nutrient deprivation; details: AHDF in HBSS, 3 days of starvation; 1 nM PDGF, 10 µM P12; >800 cells counted, n=6, mean

Compound	PDGF-BB stimulated p-Akt signal in the presence of dynasore [1]	PDGF-BB-stimulated internalization of PDGFR-GFP under dynamin inhibition [2]	cell morphology [3]	apoptosis, %TUNEL+ (TUNEL positive/DAPI positive) [4]
O=C(N/N=C/c1ccc(O)c(O)c1)c1cc2ccccc2cc1O [dynasore]	inhibition	minimal internalization		
PDGF-BB: platelet-derived growth factor BB, purchased from Invitrogen			rounded or shriveled	30%
